Two molecules from ChEMBL document CHEMBL4261550, “Triazolopyrimidines identified as reversible myeloperoxidase inhibitors” (Medchemcomm, 2017) can be followed below.

The structures appear in SMILES notation. Activity calls are given as the source filed them. No cut-off for these calls is given here.

Series [1] in a line: Hypochlorus scavenging activity at 10 uM in presence of sodium hypochlorite after 15 mins by APF dye based fluorescence assay relative to control. The series is classed as functional. Summed up:
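NaOCl-scavenger counterscreen in 1536-well format: 50 μM NaOCl in place of MPO with APF reagent, compound 10 μM final; fluorescence intensity read after 15 min incubation; ≥20% loss of fluorescence flagged as interference.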

For series [2], the target named is T1, Myeloperoxidase (Homo sapiens) (UniProt P05164).
T1 sequence (whole entry): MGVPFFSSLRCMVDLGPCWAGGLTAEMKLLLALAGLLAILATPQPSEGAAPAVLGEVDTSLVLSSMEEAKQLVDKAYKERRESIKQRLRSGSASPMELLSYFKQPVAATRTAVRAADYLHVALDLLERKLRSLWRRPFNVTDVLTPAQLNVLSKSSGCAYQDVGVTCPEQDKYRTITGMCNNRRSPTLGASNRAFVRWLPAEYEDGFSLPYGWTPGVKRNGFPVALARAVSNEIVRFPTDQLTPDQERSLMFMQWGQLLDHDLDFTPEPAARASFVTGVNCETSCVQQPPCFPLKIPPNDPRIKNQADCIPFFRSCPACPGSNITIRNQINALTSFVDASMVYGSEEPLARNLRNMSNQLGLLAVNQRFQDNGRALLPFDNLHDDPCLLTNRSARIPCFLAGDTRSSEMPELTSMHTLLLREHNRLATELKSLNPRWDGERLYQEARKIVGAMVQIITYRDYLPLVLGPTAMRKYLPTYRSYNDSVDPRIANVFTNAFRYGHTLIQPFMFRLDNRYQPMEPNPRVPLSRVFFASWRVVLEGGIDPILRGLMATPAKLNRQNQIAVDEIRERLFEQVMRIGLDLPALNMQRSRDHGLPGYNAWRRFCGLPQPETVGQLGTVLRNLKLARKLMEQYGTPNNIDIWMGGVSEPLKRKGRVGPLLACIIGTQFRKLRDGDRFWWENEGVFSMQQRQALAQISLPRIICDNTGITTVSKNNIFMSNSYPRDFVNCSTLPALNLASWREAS
Kind of series: Reversible inhibition of human MPO peroxidase activity at 50 to 250 nM preincubated for up to 30 mins followed by H2O2 addition and 2 to 10 times compound dilution measured at 30 secs time interval for 5 mins by amplex red reagent based fluorescence assay. In outline: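 20 nM MPO in phosphate buffer with 100 nM H2O2 and inhibitor at 2–10-fold enzyme concentration. Controls: 0.2% DMSO, irreversible hydrazide. Aliquots taken after 2, 10, 20 and 30 min and passed through a G50 spin column. 5 µL flow-through assayed by Amplex Red; initial rate gave % activity remaining versus control. Also run with 100 mM NaCl and 150 µM L-methionine.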

The target in series [3] is Cytochrome P450 3A4 (Homo sapiens, UniProt P08684). Kind of series: Inhibition of CYP3A4 (unknown origin). The series is classed as ADME.
A short description of series [4]: Protein binding in human plasma. The series is classed as ADME, cell-free. Conditions: read-out: PPB.
The nature of series [5]: Protein binding in mouse plasma. The format is ADME, cell-free. Conditions: read-out: PPB (converted).
In series [6] the test system is Mus musculus. Nature of the series: In vivo inhibition of MPO in PMA-stimulated C57BL6 mouse neutrophil degranulation model assessed as reduction in HOCl production at 30 mg/kg, po pretreated for 20 mins followed by PMA stimulation and measured after 2 mins by luminol chemiluminescence assay relative to control. The series is classed as functional. Summed up:
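C57Bl6 mice dosed orally 30 mpk or vehicle 20 min before retro-orbital PMA 0.62 mg/kg; blood drawn 2 min after PMA and held on ice; 100 μL blood mixed with luminol, chemiluminescence read kinetically 25 min at 37 °C, HOCl production rate calculated.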

The subject of series [7] is Mus musculus. Nature of the series: In vivo inhibition of MPO in PMA-stimulated C57BL6 mouse neutrophil degranulation model assessed as reduction in HOCl production at 100 mg/kg, po pretreated for 20 mins followed by PMA stimulation and measured after 2 mins by luminol chemiluminescence assay relative to control. The format is functional.
Series [8] in a line: Plasma concentration in PMA-stimulated C57BL6 mouse neutrophil degranulation model at 30 mg/kg, po after 20 mins. The format is ADME, organism-based.
The nature of series [9]: Plasma concentration in PMA-stimulated C57BL6 mouse neutrophil degranulation model at 100 mg/kg, po after 20 mins. The format is ADME, organism-based.
The nature of series [10]: Ratio of plasma concentration in PMA-stimulated C57BL6 mouse neutrophil degranulation model at 30 mg/kg, po after 20 mins to in vitro IC50 for MPO in PMA-stimulated human neutrophils. The series is classed as ADME, organism-based. Conditions: in vivo.
A short description of series [11]: Ratio of plasma concentration in PMA-stimulated C57BL6 mouse neutrophil degranulation model at 100 mg/kg, po after 20 mins to in vitro IC50 for MPO in PMA-stimulated human neutrophils. Conditions: in vivo. The format is ADME, organism-based.
For series [12], the target named is T2, Myeloperoxidase (Homo sapiens, UniProt P05164).
T2 sequence (P05164 whole entry): T1 sequence (whole entry)
Kind of series: Inhibition of human MPO chlorination activity assessed as reduction in ApoA1-mediated [1,2 3H]-cholesterol efflux in PMA-stimulated human THP1 cells preincubated with enzyme and ApoA1 for 30 mins in presence of H2O2 followed by addition to THP1 cells and measured after overnight incubation.

Series [13] deals with T3, Cytochrome P450 2B6 (Homo sapiens, UniProt P20813).
T3 sequence (P20813 whole entry): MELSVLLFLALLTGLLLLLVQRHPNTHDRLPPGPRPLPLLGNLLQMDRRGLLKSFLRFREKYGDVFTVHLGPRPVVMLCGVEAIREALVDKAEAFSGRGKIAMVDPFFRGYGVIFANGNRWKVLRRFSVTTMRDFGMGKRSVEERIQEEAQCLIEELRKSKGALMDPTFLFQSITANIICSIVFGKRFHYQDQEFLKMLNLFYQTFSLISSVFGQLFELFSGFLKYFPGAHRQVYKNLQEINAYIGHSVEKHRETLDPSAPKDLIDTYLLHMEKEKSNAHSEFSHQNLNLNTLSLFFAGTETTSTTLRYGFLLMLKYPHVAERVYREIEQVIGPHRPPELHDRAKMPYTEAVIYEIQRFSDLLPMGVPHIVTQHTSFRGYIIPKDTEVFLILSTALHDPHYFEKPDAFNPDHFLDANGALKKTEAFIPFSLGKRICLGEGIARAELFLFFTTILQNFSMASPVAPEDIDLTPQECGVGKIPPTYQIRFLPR
Kind of series: Inhibition of CYP2B6 (unknown origin). The series is classed as ADME.

Series [14] deals with Cytochrome P450 2C9 (Homo sapiens, UniProt P11712). Nature of the series: Inhibition of CYP2C9 (unknown origin). The format is ADME.

The term IC50 denotes the concentration that gives 50% inhibition. Read a low IC50 as higher potency. For orientation: inhibition in vivo means the drop in the measured response relative to a control, in per cent. As a reminder, the EC50 is the concentration giving half of the maximal effect.

Sequence of Cytochrome P450 2C9 (P11712 whole entry): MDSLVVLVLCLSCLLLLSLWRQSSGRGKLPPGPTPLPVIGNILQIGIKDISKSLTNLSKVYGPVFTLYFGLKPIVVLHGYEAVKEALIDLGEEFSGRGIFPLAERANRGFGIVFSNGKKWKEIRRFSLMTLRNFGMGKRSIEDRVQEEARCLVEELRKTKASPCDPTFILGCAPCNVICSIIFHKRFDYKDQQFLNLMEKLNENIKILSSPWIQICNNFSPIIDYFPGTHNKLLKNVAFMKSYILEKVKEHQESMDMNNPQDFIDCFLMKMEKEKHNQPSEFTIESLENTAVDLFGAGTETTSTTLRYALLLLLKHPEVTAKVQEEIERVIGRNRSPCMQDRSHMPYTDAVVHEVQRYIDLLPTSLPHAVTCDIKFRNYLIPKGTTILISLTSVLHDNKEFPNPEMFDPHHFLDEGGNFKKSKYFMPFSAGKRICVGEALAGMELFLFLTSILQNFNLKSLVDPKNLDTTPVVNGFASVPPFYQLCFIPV
Sequence of Cytochrome P450 3A4 (P08684 whole entry): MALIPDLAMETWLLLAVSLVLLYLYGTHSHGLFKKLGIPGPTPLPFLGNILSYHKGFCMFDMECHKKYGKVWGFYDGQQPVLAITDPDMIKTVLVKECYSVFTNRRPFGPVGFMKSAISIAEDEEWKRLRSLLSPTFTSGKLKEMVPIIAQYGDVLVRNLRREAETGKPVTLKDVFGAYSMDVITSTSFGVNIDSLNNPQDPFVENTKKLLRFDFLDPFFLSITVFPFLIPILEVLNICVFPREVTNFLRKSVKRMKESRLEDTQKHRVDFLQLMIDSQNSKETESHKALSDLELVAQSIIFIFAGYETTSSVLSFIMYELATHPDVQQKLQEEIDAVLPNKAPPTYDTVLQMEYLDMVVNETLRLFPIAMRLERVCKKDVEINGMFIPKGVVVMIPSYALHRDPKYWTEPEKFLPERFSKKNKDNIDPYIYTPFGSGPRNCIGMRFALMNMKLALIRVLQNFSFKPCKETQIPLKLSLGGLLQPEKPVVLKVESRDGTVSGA

For `Nc1nc(OCc2ccccc2)c2[nH]nnc2n1`, the Activity in [1] is less than 20%. Further, in [2], the inhibition result was “Active”. The molecule also registered a 50% inhibitory concentration (IC50) in [3] of 14 µM. In addition, the fraction unbound in series [4] was 0.01; in [5] it was 0.13. Besides, in series [6], the inhibition in vivo at 30 mg/kg amounted to 50%. For the same molecule, in series [7], the inhibition in vivo at 100 mg/kg turned out to be 70%. Besides, the concentration at 20 min in [8] amounted to 180 µM; in [9], 460 µM. For the same molecule, the Ratio is 36 in [10] and 92 in [11]. Further, the EC50 in series [12] was 10 µM.
In the case of `Nc1ccc(Oc2cc(Cl)c(Cl)cc2Cl)cn1`, the Activity in [1] was less than 20%. Also, the IC50 in series [13] and in series [14] was less than 0.1 µM throughout.
